From ChEMBL document CHEMBL3259596, “Lactam and oxazolidinone derived potent 5-hydroxytryptamine 6 receptor antagonists” (Bioorg Med Chem Lett, 2014)

Target: 5-hydroxytryptamine receptor 2B (Homo sapiens, UniProt P41595)
Assay: Binding affinity to 5-HT2B receptor (unknown origin)
Conditions: not given; call rule not given here

Chain of 5-hydroxytryptamine receptor 2B (P41595 whole entry): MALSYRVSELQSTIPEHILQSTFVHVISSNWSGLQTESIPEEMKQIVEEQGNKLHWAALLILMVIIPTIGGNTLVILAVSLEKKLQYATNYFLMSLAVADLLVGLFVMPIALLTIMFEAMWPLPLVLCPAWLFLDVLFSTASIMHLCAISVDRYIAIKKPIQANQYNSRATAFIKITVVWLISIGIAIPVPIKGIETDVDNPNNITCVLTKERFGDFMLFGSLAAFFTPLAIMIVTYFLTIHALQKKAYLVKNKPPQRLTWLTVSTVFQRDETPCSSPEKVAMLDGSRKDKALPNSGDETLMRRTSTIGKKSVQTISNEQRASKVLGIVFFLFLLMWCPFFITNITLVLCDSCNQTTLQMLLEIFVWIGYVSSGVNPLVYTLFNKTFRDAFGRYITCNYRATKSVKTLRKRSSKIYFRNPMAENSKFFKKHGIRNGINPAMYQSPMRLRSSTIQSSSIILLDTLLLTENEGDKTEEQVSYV

Row | Ki [nM] | SMILES
1 | > 30000 | O=C1CC(c2ccccc2)CN1c1cnc2c(N3CCNCC3)cccc2c1 (single isomer, unassigned; enantiomer 1)

Target: 5-hydroxytryptamine receptor 2A (Homo sapiens, UniProt P28223)
Sequence (P28223 whole entry): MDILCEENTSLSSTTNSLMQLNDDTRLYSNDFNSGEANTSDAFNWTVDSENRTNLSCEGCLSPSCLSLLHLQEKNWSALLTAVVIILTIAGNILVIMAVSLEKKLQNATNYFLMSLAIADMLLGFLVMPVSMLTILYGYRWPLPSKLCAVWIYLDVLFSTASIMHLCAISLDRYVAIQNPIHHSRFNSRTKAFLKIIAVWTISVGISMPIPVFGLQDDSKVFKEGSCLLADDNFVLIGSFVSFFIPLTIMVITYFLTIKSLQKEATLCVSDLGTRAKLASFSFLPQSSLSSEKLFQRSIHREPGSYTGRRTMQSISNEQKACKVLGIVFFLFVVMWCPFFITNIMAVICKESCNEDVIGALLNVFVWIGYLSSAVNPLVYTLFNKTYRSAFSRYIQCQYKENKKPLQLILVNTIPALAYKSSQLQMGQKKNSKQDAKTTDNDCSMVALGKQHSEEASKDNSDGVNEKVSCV
Assay: Binding affinity to 5-HT2A receptor (unknown origin)
Conditions: not given

Row | Ki [nM] | SMILES
2 | 3100 | O=C1CC(c2ccccc2)CN1c1cnc2c(N3CCNCC3)cccc2c1 (single isomer, unassigned; enantiomer 1)

Target: T1, 5-hydroxytryptamine receptor 6 (Homo sapiens, UniProt P50406)
T1 sequence (P50406 whole entry): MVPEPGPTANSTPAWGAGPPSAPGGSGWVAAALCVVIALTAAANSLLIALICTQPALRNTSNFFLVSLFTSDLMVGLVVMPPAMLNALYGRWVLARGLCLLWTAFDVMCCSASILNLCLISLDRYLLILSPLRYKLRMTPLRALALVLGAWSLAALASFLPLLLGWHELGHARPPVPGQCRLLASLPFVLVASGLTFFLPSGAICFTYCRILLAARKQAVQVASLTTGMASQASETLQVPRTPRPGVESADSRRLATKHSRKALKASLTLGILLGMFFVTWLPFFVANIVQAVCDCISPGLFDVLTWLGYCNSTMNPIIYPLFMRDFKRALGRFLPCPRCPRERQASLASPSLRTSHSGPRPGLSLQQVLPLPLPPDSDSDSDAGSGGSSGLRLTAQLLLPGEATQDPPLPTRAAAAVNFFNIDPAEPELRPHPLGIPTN
Assay: Displacement of [3H]LSD from human recombinant 5-HT6 receptor expressed in CHO-K1 cell membrane after 3 hrs by liquid scintillation counting analysis
Assay type: cell membranes
Conditions: not given
Method in brief: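 Membranes from CHO-K1 cells stably expressing human 5-HT6, 1.75 µg protein, preincubated with scintillation beads 30 min at 4 °C. Buffer was 50 mM Tris-HCl pH 7.4, 4 mM CaCl2, saponin, 0.1% ascorbic acid. Incubated 3 h at room temperature with 4 nM [3H]LSD (Kd 2.3 nM) over half-log dilutions. Nonspecific binding defined with 10 µM serotonin. IC50 from variable-slope fit, Ki by Cheng-Prusoff, mean of three experiments.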

Row | SMILES | Ki [nM]
3 | O=C1CCCN1c1cnc2c(N3CCNCC3)cccc2c1 | 4900
4 | COc1cc(OC)cc(N2C(=O)CSC23C(=O)Nc2ccccc23)c1 (racemic) | 88
5 | O=C1CC(c2ccccc2)CN1c1ccc2c(c1)CCNCC2 (racemic) | 54
6 | O=C1CC(c2ccccc2Cl)CN1c1ccc2c(c1)CCNCC2 (racemic) | 100
7 | Clc1ccccc1C1CCN(c2ccc3c(c2)CCNCC3)C1 (racemic) | 650
8 | O=C1CC(c2ccccc2)CN1c1ccc2c(c1)CCCNC2 (racemic) | 1200
9 | O=C1CC(c2ccccc2)CN1c1cccc(N2CCNCC2)n1 (racemic) | 48
10 | CN1CCN(c2ncc(N3CC(c4ccccc4)CC3=O)s2)CC1 (racemic) | > 30000
11 | O=C1CC(c2ccccc2)CN1c1ccc2c(N3CCNCC3)ccnc2c1 (racemic) | 55
12 | O=C1CC(c2ccccc2)CN1c1cnc2c(N3CCCNCC3)cccc2c1 (racemic) | 10
13 | O=C1OC(c2ccccc2F)CN1c1ccc2c(c1)CCNCC2 (racemic) | 15
14 | O=C1OC(c2ccccc2Cl)CN1c1ccc2c(c1)CCNCC2 (racemic) | 47
15 | COc1ccccc1C1CN(c2ccc3c(c2)CCNCC3)C(=O)O1 (racemic) | 87
16 | O=C1OC(c2cccc(Cl)c2)CN1c1ccc2c(c1)CCNCC2 (racemic) | 10
17 | O=C1OC(c2ccccc2Cl)CN1c1cccc(OC2CCNCC2)c1 (racemic) | 240
18 | O=C1OC(c2ccccc2Cl)CN1c1ccc2c(c1)CCNC2 (racemic) | 330

Continued, values first:

Row | Ki [nM] | SMILES
19 | 5700 | O=C1CSC2(C(=O)Nc3ccccc32)N1c1ccccc1 (racemic)
20 | 140 | O=C1CC(c2ccccc2)CN1c1ccc2c(c1)CNCC2 (racemic)
21 | 70 | O=C1CC(c2ccccc2)CN1c1cccc(C2CCNCC2)c1 (racemic)
22 | 84 | O=C1CC(c2ccccc2)CN1c1cccc(N2CCNCC2)c1 (racemic)
23 | 4100 | O=C1CC(c2ccccc2)CN1c1cncc(N2CCNCC2)c1 (racemic)
24 | 2.6 | O=C1CC(c2ccccc2)CN1c1cnc2c(N3CCNCC3)cccc2c1 (racemic)
25 | 16 | O=C1OC(c2ccccc2)CN1c1ccc2c(c1)CCNCC2 (racemic)
26 | 140 | O=C1OC(c2ccccc2Cl)CN1c1cccc(N2CCNCC2)c1 (racemic)
27 | 1900 | O=C1OC(c2ccccc2Cl)CN1c1ccc(N2CCNCC2)cc1 (racemic)
28 | 150 | O=C1OC(c2ccccc2Cl)CN1c1ccc2c(c1)CNCC2 (racemic)

Target: T2, 5-hydroxytryptamine receptor 2C (Homo sapiens, UniProt P28335)
T2 sequence (P28335 whole entry): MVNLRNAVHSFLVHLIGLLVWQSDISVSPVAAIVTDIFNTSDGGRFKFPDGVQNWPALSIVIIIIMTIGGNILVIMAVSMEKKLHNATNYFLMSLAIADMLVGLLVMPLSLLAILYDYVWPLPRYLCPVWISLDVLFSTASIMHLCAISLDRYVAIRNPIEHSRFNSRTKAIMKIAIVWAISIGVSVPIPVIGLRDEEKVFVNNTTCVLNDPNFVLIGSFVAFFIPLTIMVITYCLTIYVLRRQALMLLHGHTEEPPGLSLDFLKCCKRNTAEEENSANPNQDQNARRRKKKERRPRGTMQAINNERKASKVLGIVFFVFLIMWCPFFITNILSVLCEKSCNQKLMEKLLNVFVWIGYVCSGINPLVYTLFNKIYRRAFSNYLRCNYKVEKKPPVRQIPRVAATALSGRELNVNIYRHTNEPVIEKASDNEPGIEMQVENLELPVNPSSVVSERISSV
Assay: Binding affinity to 5-HT2C receptor (unknown origin)
Conditions: not given

Row | Ki [nM] | SMILES
29 | > 30000 | O=C1CC(c2ccccc2)CN1c1cnc2c(N3CCNCC3)cccc2c1 (single isomer, unassigned; enantiomer 1)

Target: T1, 5-hydroxytryptamine receptor 6
Assay: Antagonist activity at human 5-HT6 receptor assessed as inhibition of 5-HT-induced cAMP level treated for 10 mins prior to 5-HT challenge for 30 mins by homogeneous time-resolved fluorescent assay
Assay type: functional
Conditions: not given

Row | IC50 [nM] | SMILES
30 | 15 | O=C1CC(c2ccccc2)CN1c1cnc2c(N3CCNCC3)cccc2c1 (racemic)
31 | 8 | O=C1CC(c2ccccc2)CN1c1cnc2c(N3CCNCC3)cccc2c1 (single isomer, unassigned; enantiomer 1)

Test system: Brain
Assay: Drug uptake in rat brain at 5 mg/kg, po after 6 hrs
Assay type: ADME, organism-based
Parameters: dose 5 mg/kg, route oral
Conditions: in vivo
Method in brief: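 Rats dosed orally at 5 mg/kg. Compound measured in brain 6 h after dosing.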

Row | Drug uptake | SMILES
32 | Active | O=C1CC(c2ccccc2)CN1c1cnc2c(N3CCNCC3)cccc2c1 (single isomer, unassigned; enantiomer 1)
